Measured values published in ChEMBL document CHEMBL1138790, “Second-generation lymphocyte function-associated antigen-1 inhibitors: 1H-imidazo[1,2-alpha]imidazol-2-one derivatives” (J Med Chem, 2004).

How the values were obtained:
[1] = target: T1, Intercellular adhesion molecule (ICAM-1), Integrin alpha-L/beta-2 (Homo sapiens, UniProt P05107+P20701); assay: Dissociation constant for human Lymphocyte function associated antigen 1 in LFA-1/ICAM-1 binding assay; assay type: protein-complex assay
[2] = Concentration required for inhibition of aggregation of JY cell line; assay type: functional, cell-based; settings: Homo sapiens
Cell line [3] = assay: Concentration required for irreversible binding to human liver microsomes; assay type: functional
[4] = Maximum plasma concentration present after 4 hours of administration of compound of at 30 mg/kg; assay type: ADME, organism-based, Homo sapiens; set-up: dose 30 mg/kg; settings: read-out: Concentration
[5] = Maximum plasma concentration present after 4 hours of administration of compound of at 100 mg/kg; assay type: ADME, organism-based, Homo sapiens; set-up: dose 100 mg/kg; settings: read-out: Concentration
Procedure, shortened: (§1)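 Mice in the SEB-induced IL-2 production experiment were dosed orally at 30 or 100 mg/kg. Plasma drug concentration was measured 4 h after dosing and reported in ng/mL.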

[6] = target: T1, Intercellular adhesion molecule (ICAM-1), Integrin alpha-L/beta-2; assay: Dissociation constant against human Lymphocyte function associated antigen1 in LFA-1/ICAM-1 binding assay; assay type: protein-complex assay
[7] = target: T1, Intercellular adhesion molecule (ICAM-1), Integrin alpha-L/beta-2; assay: Dissociation constant for human Lymphocyte function-associated antigen-1 in LFA-1/ICAM-1 binding assay; assay type: protein-complex assay
[8] = Concentration of compound required for 50% inhibition of aggregation of JY cell lines; assay type: functional, cell-based; settings: Homo sapiens
Cell line [9] = assay: cells; assay type: functional, cell-based; settings: Homo sapiens, Blood
Mus musculus = species on record: Mus musculus; assay: tissue or blood; assay type: functional, organism-based
[10] = target: T1, Intercellular adhesion molecule (ICAM-1), Integrin alpha-L/beta-2; assay: Dissociation constant for human Lymphocyte function associated antigen1 in LFA-1/ICAM-1 binding assay
[11] = Maximum plasma concentration present after 4 hours of administration of compound at 30 mg/kg; assay type: ADME, organism-based, Homo sapiens; set-up: dose 30 mg/kg; settings: read-out: Concentration
[12] = Maximum plasma concentration present after 4 hours of administration of compound of concentration 100 mg/kg; assay type: ADME, organism-based, Homo sapiens; set-up: dose 100 mg/kg; settings: read-out: Concentration; procedure, shortened: as §1
[13] = Concentration required to inhibit aggregation of JY cells; assay type: functional, cell-based; settings: Homo sapiens

T1 sequence (P20701 whole entry): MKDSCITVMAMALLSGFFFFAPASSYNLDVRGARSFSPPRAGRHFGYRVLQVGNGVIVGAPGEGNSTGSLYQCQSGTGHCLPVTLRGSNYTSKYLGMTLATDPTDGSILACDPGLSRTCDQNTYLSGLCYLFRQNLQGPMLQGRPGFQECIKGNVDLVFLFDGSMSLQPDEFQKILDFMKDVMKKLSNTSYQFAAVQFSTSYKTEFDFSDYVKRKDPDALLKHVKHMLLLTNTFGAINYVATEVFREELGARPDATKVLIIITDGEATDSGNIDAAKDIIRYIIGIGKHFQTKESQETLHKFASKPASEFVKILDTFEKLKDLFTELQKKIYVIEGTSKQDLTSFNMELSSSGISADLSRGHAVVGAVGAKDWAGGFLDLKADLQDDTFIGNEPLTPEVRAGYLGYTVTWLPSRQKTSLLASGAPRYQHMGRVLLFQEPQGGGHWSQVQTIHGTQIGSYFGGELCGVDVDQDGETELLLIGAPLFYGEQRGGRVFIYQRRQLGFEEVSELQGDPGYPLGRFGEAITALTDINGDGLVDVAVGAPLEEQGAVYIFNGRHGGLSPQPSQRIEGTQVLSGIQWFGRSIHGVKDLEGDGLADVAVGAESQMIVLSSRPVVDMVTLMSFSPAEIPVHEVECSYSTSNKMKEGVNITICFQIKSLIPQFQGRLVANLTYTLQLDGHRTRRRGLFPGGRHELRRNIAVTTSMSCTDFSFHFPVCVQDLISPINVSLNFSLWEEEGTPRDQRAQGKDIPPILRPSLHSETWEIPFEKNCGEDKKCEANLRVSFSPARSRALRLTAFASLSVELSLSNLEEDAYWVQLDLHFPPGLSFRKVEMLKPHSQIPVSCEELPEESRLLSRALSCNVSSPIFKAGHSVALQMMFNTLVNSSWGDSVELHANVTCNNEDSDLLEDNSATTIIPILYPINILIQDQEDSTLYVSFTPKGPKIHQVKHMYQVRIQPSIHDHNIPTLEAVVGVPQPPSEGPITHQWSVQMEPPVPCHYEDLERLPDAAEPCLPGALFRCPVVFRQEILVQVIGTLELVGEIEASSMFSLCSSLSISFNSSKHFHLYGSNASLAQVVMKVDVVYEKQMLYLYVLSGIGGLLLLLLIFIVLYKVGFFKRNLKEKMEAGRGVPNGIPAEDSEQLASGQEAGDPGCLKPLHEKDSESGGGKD
T1 sequence (P05362 whole entry, further chain): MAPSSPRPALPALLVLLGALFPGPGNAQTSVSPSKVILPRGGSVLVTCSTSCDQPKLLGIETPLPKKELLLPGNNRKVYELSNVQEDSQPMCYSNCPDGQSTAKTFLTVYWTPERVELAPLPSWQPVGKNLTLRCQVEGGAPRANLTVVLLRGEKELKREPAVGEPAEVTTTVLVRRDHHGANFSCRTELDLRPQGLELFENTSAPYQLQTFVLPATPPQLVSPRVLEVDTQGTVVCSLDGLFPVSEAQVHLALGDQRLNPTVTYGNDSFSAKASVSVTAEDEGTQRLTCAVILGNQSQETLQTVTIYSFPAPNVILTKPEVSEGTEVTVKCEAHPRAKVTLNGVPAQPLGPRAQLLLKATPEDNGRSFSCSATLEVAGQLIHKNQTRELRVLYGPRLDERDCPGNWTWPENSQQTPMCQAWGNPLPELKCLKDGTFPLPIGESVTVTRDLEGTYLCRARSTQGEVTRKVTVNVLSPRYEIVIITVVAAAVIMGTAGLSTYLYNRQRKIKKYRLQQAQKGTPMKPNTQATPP
T1 sequence (P05107 whole entry): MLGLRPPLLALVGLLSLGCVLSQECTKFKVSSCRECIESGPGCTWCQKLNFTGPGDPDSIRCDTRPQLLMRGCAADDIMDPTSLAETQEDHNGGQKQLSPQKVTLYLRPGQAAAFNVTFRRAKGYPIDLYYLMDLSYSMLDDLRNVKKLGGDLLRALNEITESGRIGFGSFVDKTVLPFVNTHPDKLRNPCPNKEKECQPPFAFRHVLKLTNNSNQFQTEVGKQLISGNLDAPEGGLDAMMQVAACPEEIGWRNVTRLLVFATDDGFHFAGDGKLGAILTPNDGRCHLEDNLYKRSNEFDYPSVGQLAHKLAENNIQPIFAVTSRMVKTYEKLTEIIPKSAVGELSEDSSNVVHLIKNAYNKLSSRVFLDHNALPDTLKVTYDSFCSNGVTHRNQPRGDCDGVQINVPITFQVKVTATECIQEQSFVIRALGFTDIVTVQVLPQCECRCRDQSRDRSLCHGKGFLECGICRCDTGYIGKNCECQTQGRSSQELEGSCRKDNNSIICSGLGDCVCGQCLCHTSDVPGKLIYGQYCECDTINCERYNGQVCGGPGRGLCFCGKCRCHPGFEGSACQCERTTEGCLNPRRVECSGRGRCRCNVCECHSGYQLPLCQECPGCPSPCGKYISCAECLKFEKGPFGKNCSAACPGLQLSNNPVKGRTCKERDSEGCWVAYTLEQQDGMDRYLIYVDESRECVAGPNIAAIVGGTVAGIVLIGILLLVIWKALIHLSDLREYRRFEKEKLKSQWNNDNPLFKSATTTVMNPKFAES

SMILES: C[C@@]1(Cc2ccc(Br)cc2)C(=O)N(c2cc(Cl)cc(Cl)c2)c2nccn21
- Kd [1]: 10 nM
- IC50 [2]: 1200 nM
- Activity (Cell line [3]): 114 pM/min/ml
- Cmax [4]: 25 ng/mL
- Cmax [5]: 155 ng/mL

SMILES: C[C@@]1(Cc2ccc(Br)cc2)C(=O)N(c2cc(Cl)cc(Cl)c2)c2ncc(S(=O)(=O)N3CCC(O)CC3)n21
- Kd [6]: 40 nM
- Kd [1]: 8 nM
- Kd [7]: 9 nM
- IC50 [8]: 30 nM
- IC50 (Cell line [9]): 4600 nM
- IC50 (Mus musculus): 4600 nM

SMILES: CC1(Cc2ccc(Br)cc2)C(=O)N(c2cc(Cl)cc(Cl)c2)c2nccn21 (racemic)
- Kd [1]: 380 nM

SMILES: CC1(Cc2ccc(Br)cc2)C(=O)N(c2cc(Cl)cc(Cl)c2)c2nnnn21 (centres undefined)
- Kd [1]: 110 nM

SMILES: CC(=O)OCCCS(=O)(=O)c1cnc2n1[C@](C)(Cc1ccc(Br)cc1)C(=O)N2c1cc(Cl)cc(Cl)c1
- Kd [6]: 40 nM
- Kd [1]: 10 nM
- IC50 [8]: 370 nM
- IC50 (Cell line [9]): 7000 nM

SMILES: CC(=O)OCCCCS(=O)(=O)c1cnc2n1[C@](C)(Cc1ccc(Br)cc1)C(=O)N2c1cc(Cl)cc(Cl)c1
- Kd [1]: 30 nM

SMILES: C[C@@]1(Cc2ccc(Br)cc2)C(=O)N(c2cc(Cl)cc(Cl)c2)c2ncc(S(=O)(=O)N3CCCC(O)C3)n21 (some centres undefined)
- Kd [1]: 70 nM

SMILES: C[C@@]1(Cc2ccc(Br)cc2)C(=O)N(c2cc(Cl)cc(Cl)c2)c2ncc(S(=O)(=O)CCCO)n21
- Kd [6]: 100 nM
- Kd [1]: 10 nM
- Kd [10]: 10 nM
- IC50 [8]: 90 nM
- IC50 (Cell line [9]): 10400 nM

SMILES: C[C@@]1(Cc2ccc(Br)cc2)C(=O)N(c2cc(Cl)cc(Cl)c2)c2ncc(S(=O)(=O)N3CCNCC3)n21
- Kd [6]: 400 nM
- Kd [1]: 50 nM
- IC50 [8]: 380 nM
- IC50 (Cell line [9]): 27800 nM
- IC50 (Mus musculus): 27800 nM

SMILES: C[C@@]1(Cc2ccc(Br)cc2)C(=O)N(c2cc(Cl)cc(Cl)c2)c2ncc(S(C)(=O)=O)n21
- Kd [1]: 50 nM
- IC50 [2]: 260 nM
- Cmax [11]: 2800 ng/mL
- Cmax [12]: 14400 ng/mL

SMILES: C[C@@]1(Cc2ccc(Br)cc2)C(=O)N(c2cc(Cl)cc(Cl)c2)c2ncc(S(=O)(=O)N3CCCCC3)n21
- Kd [1]: 50 nM

SMILES: COCCCS(=O)(=O)c1cnc2n1[C@](C)(Cc1ccc(Br)cc1)C(=O)N2c1cc(Cl)cc(Cl)c1
- Kd [1]: 20 nM

SMILES: C[C@]1(Cc2ccc(Br)cc2)C(=O)N(c2cc(Cl)cc(Cl)c2)c2nccn21
- Kd [1]: > 7000 nM

SMILES: C[C@@]1(Cc2ccc(Br)cc2)C(=O)N(c2cc(Cl)cc(Cl)c2)c2ncc(S(=O)(=O)N3CCC(=O)CC3)n21
- Kd [6]: 300 nM
- Kd [1]: 10 nM
- IC50 [8]: 250 nM
- IC50 (Cell line [9]): 5500 nM
- IC50 (Mus musculus): 5500 nM

SMILES: CN1C(=O)N(c2cc(Cl)cc(Cl)c2)C(=O)[C@@]1(C)Cc1ccc(Br)cc1
- IC50 [13]: 240 nM
- Activity (Cell line [3]): 141 pM/min/mg

SMILES: CC1(Cc2ccc(Br)cc2)C(=O)N(c2cc(Cl)cc(Cl)c2)c2nc(S(C)(=O)=O)cn21 (centres undefined)
- Kd [1]: 920 nM

SMILES: CC1(Cc2ccc(Br)cc2)C(=O)N(c2cc(Cl)cc(Cl)c2)c2nncn21 (centres undefined)
- Kd [1]: 40 nM

SMILES: C[C@@]1(Cc2ccc(Br)cc2)C(=O)N(c2cc(Cl)cc(Cl)c2)c2ncc(S(=O)(=O)CCCCO)n21
- Kd [1]: 10 nM

SMILES: CNCCCS(=O)(=O)c1cnc2n1[C@](C)(Cc1ccc(Br)cc1)C(=O)N2c1cc(Cl)cc(Cl)c1
- Kd [1]: 150 nM

SMILES: Cc1cnc2n1C(C)(Cc1ccc(Br)cc1)C(=O)N2c1cc(Cl)cc(Cl)c1 (centres undefined)
- Kd [1]: 340 nM

SMILES: CC1(Cc2ccc(Br)cc2)C(=O)N(c2cc(Cl)cc(Cl)c2)c2ncc(S(C)(=O)=O)n21 (centres undefined)
- Kd [1]: 70 nM

SMILES: C[C@@]1(Cc2ccc(Br)cc2)C(=O)N(c2cc(Cl)cc(Cl)c2)c2ncc(S(=O)(=O)N3CCOCC3)n21
- Kd [1]: 20 nM

SMILES: COc1cnc2n1C(C)(Cc1ccc(Br)cc1)C(=O)N2c1cc(Cl)cc(Cl)c1 (centres undefined)
- Kd [1]: 360 nM

SMILES: CC1(Cc2ccc(Br)cc2)C(=O)N(c2cc(Cl)cc(Cl)c2)c2ncc(I)n21 (centres undefined)
- Kd [1]: 410 nM

SMILES: C[C@@]1(Cc2ccc(Br)cc2)C(=O)N(c2cc(Cl)cc(Cl)c2)c2ncc(S(=O)(=O)CCO)n21
- Kd [1]: 40 nM

SMILES: CC1(Cc2ccc(Br)cc2)C(=O)N(c2cc(Cl)cc(Cl)c2)c2nc(I)cn21 (centres undefined)
- Kd [1]: > 20000 nM

SMILES: CC1(Cc2ccc(Br)cc2)C(=O)N(c2cc(Cl)cc(Cl)c2)c2nc(Br)cn21 (centres undefined)
- Kd [1]: 630 nM

SMILES: CC(=O)NCCCS(=O)(=O)c1cnc2n1[C@](C)(Cc1ccc(Br)cc1)C(=O)N2c1cc(Cl)cc(Cl)c1
- Kd [6]: 70 nM
- Kd [1]: 30 nM
- IC50 [8]: 350 nM
- IC50 (Cell line [9]): 9500 nM
- IC50 (Mus musculus): 9500 nM

SMILES: C[C@@]1(Cc2ccc(Br)cc2)C(=O)N(c2cc(Cl)cc(Cl)c2)c2ncc(S(=O)(=O)CCCN)n21
- Kd [1]: 170 nM

SMILES: CC1(Cc2ccc(Br)cc2)C(=O)N(c2cc(Cl)cc(Cl)c2)c2ncc(C#N)n21 (centres undefined)
- Kd [1]: 190 nM

SMILES: CC1(Cc2ccc(Br)cc2)C(=O)N(c2cc(Cl)cc(Cl)c2)c2nc(C#N)cn21 (centres undefined)
- Kd [1]: 280 nM

SMILES: CC1(Cc2ccc(Br)cc2)C(=O)N(c2cc(Cl)cc(Cl)c2)c2ncc(Br)n21 (centres undefined)
- Kd [1]: 180 nM
